Measurements as given in ChEMBL document CHEMBL1137432, “Characterization of the histamine H4 receptor binding site. Part 1. Synthesis and pharmacological evaluation of dibenzodiazepine derivatives” (J Med Chem, 2006).

Each compound was assayed against T1, Histamine H4 receptor (Homo sapiens, UniProt Q9H3N8) (assay: Displacement of [3H]histamine from human histamine H4 receptor transfected in SK-N-MC cells). Details: not given.
T1 sequence (Q9H3N8 whole entry): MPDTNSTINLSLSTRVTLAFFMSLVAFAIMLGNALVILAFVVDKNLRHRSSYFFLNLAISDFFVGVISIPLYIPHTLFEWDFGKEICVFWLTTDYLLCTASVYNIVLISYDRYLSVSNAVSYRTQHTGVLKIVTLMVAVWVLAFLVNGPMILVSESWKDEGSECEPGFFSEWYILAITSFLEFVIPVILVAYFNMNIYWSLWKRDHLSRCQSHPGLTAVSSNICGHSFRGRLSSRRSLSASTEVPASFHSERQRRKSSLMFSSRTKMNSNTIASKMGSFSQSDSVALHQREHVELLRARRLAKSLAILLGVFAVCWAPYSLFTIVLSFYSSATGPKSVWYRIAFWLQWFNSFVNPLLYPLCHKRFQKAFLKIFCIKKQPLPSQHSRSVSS

Which Ki does the source give for CN1CCN(C2=Cc3ccccc3Oc3ccc(Cl)cc32)CC1 here?
The Ki was greater than 10000 nM.

CN1CCN(C2=Nc3cc(Cl)ccc3N(C)c3ccccc32)CC1 was tested. Which Ki did it give?
The Ki was 1410 nM.

For CN1CCN(C2=Nc3ccccc3Oc3ccccc32)CC1, which Ki is on record?
Its Ki is 132 nM.

With CN1CCN(C2=Nc3ccc(Cl)cc3Oc3c(F)cccc32)CC1 as the compound, how does the Ki read?
The Ki was 30.9 nM.

For CN1CCN(C2=Nc3ccccc3Oc3ccc(Cl)cc32)CC1 [LOXAPINE], which Ki is on record?
The Ki was 4570 nM.

How did the Ki turn out when CN1CCN(C2=Nc3cc(Cl)ccc3Oc3cc(Cl)ccc32)CC1 was run?
Its Ki is 309 nM.

CN1CCN(C2=Nc3ccccc3Cc3ccccc32)CC1 [PERLAPINE] was tested. Which Ki did it give?
The Ki was 4790 nM.

Which Ki does the source give for CCN1CCN(C2=Nc3cc(Cl)ccc3Oc3ccccc32)CC1 here?
The Ki was 288 nM.

With Clc1ccc2c(c1)N=C(N1CCOCC1)c1ccccc1N2 as the compound, how does the Ki read?
The Ki was greater than 10000 nM.

OCCN1CCN(C2=Nc3cc(Cl)ccc3Nc3ccccc32)CC1 was tested. Which Ki did it give?
The Ki was 4680 nM.

Cc1ccc2c(c1)Oc1ccccc1C(N1CCN(C)CC1)=N2 was tested. Which Ki did it give?
Its Ki is 79.4 nM.

How did the Ki turn out when CN1CCN(C2=Nc3cc(Cl)ccc3Oc3ccc(F)cc32)CC1 was run?
Its Ki is 191 nM.

Clc1ccc2c(c1)N=C(N1CCNCC1)c1ccccc1O2 was tested. Which Ki did it give?
Its Ki is 324 nM.

For CN1CCN(C2=Nc3ccc(Cl)cc3Oc3cc(F)ccc32)CC1, which Ki is on record?
The Ki was 38.9 nM.

For CC(C)N1CCN(C2=Nc3cc(Cl)ccc3Oc3ccccc32)CC1, which Ki is on record?
The Ki was 1070 nM.

How did the Ki turn out when CN1CCN(C2=Nc3cc(Cl)ccc3Oc3ccccc32)CC1 [ISOLOXAPINE] was run?
Its Ki is 42.7 nM.

Which Ki does the source give for CN1CCN(C2=Nc3cc(Cl)ccc3Sc3ccccc32)CC1 [ISOCLOTHIAPINE] here?
Its Ki is 2040 nM.

With CN1CCN(C2=Nc3cc(Cl)ccc3Oc3c(F)cccc32)CC1 as the compound, how does the Ki read?
The Ki was 27.5 nM.

For CN1CCN(C2=Nc3ccc(Cl)cc3Oc3c(Cl)cccc32)CC1, which Ki is on record?
The Ki was 45.7 nM.

For Clc1ccc2c(c1)N=C(N1CCCCC1)c1ccccc1N2, which Ki is on record?
The Ki was greater than 10000 nM.

What follows are compounds tested against T1, Histamine H4 receptor (assay: Activity at human histamine H4 receptor transfected in SK-N-MC cells by cAMP assay). Details: not given.
Type: functional, cell-based
Procedure, shortened: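 Colorimetric cAMP read-out in SK-N-MC cells stably expressing the human H4 receptor together with a CRE-β-galactosidase reporter gene, used to measure functional activity.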

For CN1CCN(C2=Nc3ccccc3Oc3ccccc32)CC1, which EC50 is on record?
Its EC50 is 302 nM.

Which EC50 does the source give for CN1CCN(C2=Nc3ccc(Cl)cc3Oc3c(F)cccc32)CC1 here?
Its EC50 is 20.4 nM.

For CN1CCN(C2=Nc3ccccc3Oc3ccc(Cl)cc32)CC1 [LOXAPINE], which EC50 is on record?
The EC50 was 219 nM.

With CN1CCN(C2=Nc3cc(Cl)ccc3Oc3cc(Cl)ccc32)CC1 as the compound, how does the EC50 read?
Its EC50 is 102 nM.

Which EC50 does the source give for Cc1ccc2c(c1)Oc1ccccc1C(N1CCN(C)CC1)=N2 here?
The EC50 was 105 nM.

For CN1CCN(C2=Nc3cc(Cl)ccc3Oc3ccc(F)cc32)CC1, which EC50 is on record?
Its EC50 is 81.3 nM.

How did the EC50 turn out when CN1CCN(C2=Nc3ccc(Cl)cc3Oc3cc(F)ccc32)CC1 was run?
Its EC50 is 38.9 nM.

How did the EC50 turn out when CN1CCN(C2=Nc3cc(Cl)ccc3Oc3ccccc32)CC1 [ISOLOXAPINE] was run?
The EC50 was 28.2 nM.

With CN1CCN(C2=Nc3cc(Cl)ccc3Oc3c(F)cccc32)CC1 as the compound, how does the EC50 read?
The EC50 was 14.8 nM.

For CN1CCN(C2=Nc3ccc(Cl)cc3Oc3c(Cl)cccc32)CC1, which EC50 is on record?
Its EC50 is 14.8 nM.

These compounds were tested against T2, Histamine H1 receptor (Homo sapiens, UniProt P35367) (assay: Displacement of [3H]mepyramine from human histamine H1 receptor). Details: not given.
T2 sequence (P35367 whole entry): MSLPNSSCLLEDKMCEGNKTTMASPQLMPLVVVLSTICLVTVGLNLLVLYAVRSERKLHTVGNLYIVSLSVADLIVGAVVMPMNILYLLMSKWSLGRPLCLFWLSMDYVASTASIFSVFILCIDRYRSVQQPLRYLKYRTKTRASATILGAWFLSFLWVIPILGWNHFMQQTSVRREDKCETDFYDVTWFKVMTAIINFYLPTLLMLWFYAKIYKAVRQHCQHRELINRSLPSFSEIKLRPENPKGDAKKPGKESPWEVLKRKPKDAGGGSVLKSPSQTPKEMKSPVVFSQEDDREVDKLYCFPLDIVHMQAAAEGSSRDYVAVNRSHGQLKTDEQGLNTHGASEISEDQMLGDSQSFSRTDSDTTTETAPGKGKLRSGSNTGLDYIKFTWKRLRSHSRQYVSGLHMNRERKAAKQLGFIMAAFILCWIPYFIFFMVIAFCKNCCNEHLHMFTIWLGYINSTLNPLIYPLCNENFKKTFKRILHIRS

For CN1CCN(C2=Nc3ccc(Cl)cc3Oc3ccccc32)CC1, which Ki is on record?
Its Ki is 7.76 nM.

The compounds below were run against Histamine H2 receptor (Homo sapiens, UniProt P25021) (assay: Displacement of [3H]APT from human histamine H2 receptor transfected in COS7 cells). Details: not given.
Type: cell-based, COS-7

Chain of Histamine H2 receptor (P25021 whole entry): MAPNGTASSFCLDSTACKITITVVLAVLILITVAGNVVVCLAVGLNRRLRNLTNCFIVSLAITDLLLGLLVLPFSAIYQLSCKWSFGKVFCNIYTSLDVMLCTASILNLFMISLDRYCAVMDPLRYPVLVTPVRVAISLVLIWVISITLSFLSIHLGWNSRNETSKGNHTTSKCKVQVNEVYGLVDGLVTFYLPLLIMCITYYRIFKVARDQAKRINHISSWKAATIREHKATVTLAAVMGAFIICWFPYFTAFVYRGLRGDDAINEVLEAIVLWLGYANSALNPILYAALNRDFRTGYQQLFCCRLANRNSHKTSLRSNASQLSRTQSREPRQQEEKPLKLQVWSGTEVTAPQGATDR

For CN1CCN(C2=Nc3ccc(Cl)cc3Oc3ccccc32)CC1, which Ki is on record?
Its Ki is 8710 nM.

What follows are compounds tested against T1, Histamine H4 receptor (assay: Agonist activity at human histamine H4 receptor transfected in SK-N-MC cells). Details: not given.
Type: functional, cell-based

With CN1CCN(C2=Nc3ccccc3Oc3ccccc32)CC1 as the compound, how does the Activity read?
The Activity was 1.

With CN1CCN(C2=Nc3ccc(Cl)cc3Oc3ccccc32)CC1 as the compound, how does the Activity read?
Its Activity is 1.

Which Activity does the source give for CN1CCN(C2=Nc3ccc(Cl)cc3Oc3c(F)cccc32)CC1 here?
The Activity was 1.

Which Activity does the source give for CN1CCN(C2=Nc3ccccc3Oc3ccc(Cl)cc32)CC1 [LOXAPINE] here?
Its Activity is 0.5.

Which Activity does the source give for CN1CCN(C2=Nc3cc(Cl)ccc3Oc3cc(Cl)ccc32)CC1 here?
Its Activity is 1.

Cc1ccc2c(c1)Oc1ccccc1C(N1CCN(C)CC1)=N2 was tested. Which Activity did it give?
Its Activity is 1.

Which Activity does the source give for CN1CCN(C2=Nc3cc(Cl)ccc3Oc3ccc(F)cc32)CC1 here?
Its Activity is 1.

How did the Activity turn out when CN1CCN(C2=Nc3ccc(Cl)cc3Oc3cc(F)ccc32)CC1 was run?
Its Activity is 1.

For CN1CCN(C2=Nc3cc(Cl)ccc3Oc3ccccc32)CC1 [ISOLOXAPINE], which Activity is on record?
The Activity was 1.

With CN1CCN(C2=Nc3cc(Cl)ccc3Oc3c(F)cccc32)CC1 as the compound, how does the Activity read?
The Activity was 1.

CN1CCN(C2=Nc3ccc(Cl)cc3Oc3c(Cl)cccc32)CC1 was tested. Which Activity did it give?
Its Activity is 1.

What follows are compounds tested against Histamine H3 receptor (Homo sapiens, UniProt Q9Y5N1) (assay: Displacement of [3H]histamine from human histamine H3 receptor transfected in SK-N-MC cells). Details: not given.
Type: cell-based
Procedure, shortened: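 Homogenates of SK-N-MC cells stably expressing the human H3 receptor were used. Affinity was determined by radioligand displacement.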

Chain of Histamine H3 receptor (Q9Y5N1 whole entry): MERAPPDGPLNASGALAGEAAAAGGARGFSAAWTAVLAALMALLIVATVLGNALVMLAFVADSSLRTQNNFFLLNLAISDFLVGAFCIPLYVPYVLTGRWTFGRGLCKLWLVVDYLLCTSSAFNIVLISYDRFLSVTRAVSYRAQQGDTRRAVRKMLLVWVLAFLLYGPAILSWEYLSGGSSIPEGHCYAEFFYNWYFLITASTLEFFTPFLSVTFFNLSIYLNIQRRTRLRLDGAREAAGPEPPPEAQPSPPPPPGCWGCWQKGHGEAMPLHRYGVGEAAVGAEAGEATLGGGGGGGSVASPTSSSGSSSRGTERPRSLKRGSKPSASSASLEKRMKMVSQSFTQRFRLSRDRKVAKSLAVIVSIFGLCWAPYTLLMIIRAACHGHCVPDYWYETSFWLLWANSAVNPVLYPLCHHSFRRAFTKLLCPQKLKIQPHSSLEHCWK

With CN1CCN(C2=Nc3ccc(Cl)cc3Oc3ccccc32)CC1 as the compound, how does the Ki read?
Its Ki is 9120 nM.

What follows are compounds tested against T2, Histamine H1 receptor (assay: Activity at human histamine H1 receptor transfected in COS7 cells by NF-kappaB luciferase reporter assay). Details: not given.
Type: functional, cell-based, COS-7

For CN1CCN(C2=Nc3ccc(Cl)cc3Oc3ccccc32)CC1, which EC50 is on record?
Its EC50 is 6.76 nM.

These compounds were tested against T1, Histamine H4 receptor. Details: SK-N-MC, 100 nM.

For CN1CCN(C2=Nc3ccc(Cl)cc3Oc3ccccc32)CC1, which Bmax is on record?
Its Bmax is 934 fmol/mg.

CN1CCN(C2=Nc3cc(Cl)ccc3Nc3ccccc32)CC1 was tested. Which Bmax did it give?
Its Bmax is 996 fmol/mg.

The compounds below were run against T1, Histamine H4 receptor. Details: SK-N-MC, 300 nM.

With CN1CCN(C2=Nc3cc(Cl)ccc3Nc3ccccc32)CC1 as the compound, how does the Bmax read?
The Bmax was 899 fmol/mg.

These compounds were tested against T1, Histamine H4 receptor. Details: SK-N-MC, 1 uM.

With CN1CCN(C2=Nc3cc(Cl)ccc3Nc3ccccc32)CC1 as the compound, how does the Bmax read?
Its Bmax is 987 fmol/mg.

Each compound was assayed against T1, Histamine H4 receptor. Details: SK-N-MC, 10 nM.

How did the Bmax turn out when CN1CCN(C2=Nc3ccc(Cl)cc3Oc3ccccc32)CC1 was run?
Its Bmax is 951 fmol/mg.

These compounds were tested against T1, Histamine H4 receptor. Details: SK-N-MC, 30 nM.

CN1CCN(C2=Nc3ccc(Cl)cc3Oc3ccccc32)CC1 was tested. Which Bmax did it give?
Its Bmax is 934 fmol/mg.
